# Source: publication PMC6217806 (European journal of medicinal chemistry, 2018)
# Columns and labels:
# Type in all cases: cell-based
# HIV-1 NL4-3 Nanoluc-sec = details: for SI, selectivity index, calculated as CC50/EC50: CC50 (MT4) / EC50 (HIV-1 in MT4)
# [1] = CytoTox-Glo cytotoxicity assay in MT4 cells; details: human
# [2] = tested on: T cell latent HIV-1 model JLat-A2; test: FACS analysis of GFP-expressing J-Lat; details: JLat-A2, 10 and 50 nM, 72 h
# Procedure, shortened: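 J-Lat (A2) latently infected cells at 1×10⁶ cells/well, incubated with test compounds at various concentrations, 37 °C, 72 h. GFP-expressing cells scored by flow cytometry.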
# [3] = Cytotoxicity against U937 cell; details: human, U937 cells
# Procedure, shortened: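 Cells cultured 3 days with test compound over a concentration range. Viability read by CytoTox-Glo cytotoxicity assay per manufacturer's protocol, same method as for MT4 cells. CC50 taken as the concentration giving 50% reduction in cell viability.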
compound,measurement,setting,value
"CC1=C[C@@H]2C(=O)[C@]3(C=C(C)[C@H](O)[C@@]3(O)[C@@H]1OC(=O)c1ccccc1)[C@H](C)C[C@@H]1[C@H]2C1(C)C [Compound 1, 5-O-benzoyl-20-deoxyingenol]","SI, selectivity index, calculated as CC50/EC50",HIV-1 NL4-3 Nanoluc-sec,>216
"CC1=C[C@@H]2C(=O)[C@]3(C=C(C)[C@H](OC(=O)c4ccccc4)[C@@]3(O)[C@@H]1O)[C@H](C)C[C@@H]1[C@H]2C1(C)C [Compound 2, 3-O-benzoyl-20-deoxyingenol]","SI, selectivity index, calculated as CC50/EC50",HIV-1 NL4-3 Nanoluc-sec,>302
"CC(=O)O[C@H]1C(C)=C[C@]23C(=O)[C@@H](C=C(C)[C@@H](OC(=O)c4ccccc4)[C@]12O)[C@H]1[C@@H](C[C@H]3C)C1(C)C [Compound 3, kansuiphorin C]","SI, selectivity index, calculated as CC50/EC50",HIV-1 NL4-3 Nanoluc-sec,>23
"CC(=O)OCC1=C[C@@H]2C(=O)[C@]3(C=C(C)[C@H](O)[C@@]3(O)[C@@H]1O)[C@H](C)C[C@@H]1[C@H]2C1(C)C [Compound 4, ingenol monoacetate]","SI, selectivity index, calculated as CC50/EC50",HIV-1 NL4-3 Nanoluc-sec,>10
"CCCCCCCCCCCC(=O)O[C@@]12C[C@@H](C)[C@]34C=C(C)[C@H](OC(=O)C(C)C(C)C)[C@@]3(O)[C@H](O)C(CO)=C[C@H](C4=O)[C@@H]1C2(C)C (some centres unmarked) [Compound 5, 3-O-(2,3-dimethylbutanoyl)-13-O-dodecanoylingenol]","SI, selectivity index, calculated as CC50/EC50",HIV-1 NL4-3 Nanoluc-sec,>7500
"C=C1[C@H](OC(=O)c2ccccc2)[C@H]2[C@@H](OC(C)=O)[C@](C)(O)[C@H](OC(C)=O)[C@]2(O)C(=O)[C@@H](C)[C@H]2O[C@@H]2C(C)(C)C(=O)[C@H](O)[C@H]1OC(=O)c1ccccc1 [Compound 7, kansuinin C]",anti-HIV activity,HIV-1 NL4-3 Nanoluc-sec; jatrophane diterpenoids isolated from E3-fraction,no anti-HIV activity
"CCCCCCCCCCCC(=O)O[C@@]12C[C@@H](C)[C@]34C=C(C)[C@H](O)[C@@]3(O)[C@H](O)C(CO)=C[C@H](C4=O)[C@@H]1C2(C)C [Compound 11, 13-oxyingenol-13-dodecanoate]","SI, selectivity index, calculated as CC50/EC50",HIV-1 NL4-3 Nanoluc-sec,>273
"COc1ccc(C(=O)O[C@H]2C(C)=C[C@]34C(=O)[C@@H](C=C(C)[C@@H](O)[C@]23O)[C@H]2[C@@H](C[C@H]4C)C2(C)C)cc1 [Compound 12a, 3-(p-Methoxybenzoyl)-20-deoxyingenol]","SI, selectivity index, calculated as CC50/EC50",HIV-1 NL4-3 Nanoluc-sec,>64
"COc1ccc(C(=O)O[C@@H]2C(C)=C[C@@H]3C(=O)[C@]4(C=C(C)[C@H](O)[C@@]24O)[C@H](C)C[C@@H]2[C@H]3C2(C)C)cc1 [Compound 12b, 5-(p-methoxybenzoyl)-20-deoxyingenol]","SI, selectivity index, calculated as CC50/EC50",HIV-1 NL4-3 Nanoluc-sec,>20
"CC1=C[C@@H]2C(=O)[C@]3(C=C(C)[C@H](OC(=O)/C=C/c4ccccc4)[C@@]3(O)[C@@H]1O)[C@H](C)C[C@@H]1[C@H]2C1(C)C [Compound 13a, 3-(trans-Cinnamoyl)-20-deoxyingenol]","SI, selectivity index, calculated as CC50/EC50",HIV-1 NL4-3 Nanoluc-sec,>45
"CC1=C[C@@H]2C(=O)[C@]3(C=C(C)[C@H](O)[C@@]3(O)[C@@H]1OC(=O)/C=C/c1ccccc1)[C@H](C)C[C@@H]1[C@H]2C1(C)C [Compound 13b, 5-(trans-cinnamoyl)-20-deoxyingenol]","SI, selectivity index, calculated as CC50/EC50",HIV-1 NL4-3 Nanoluc-sec,>22
"CC1=C[C@@H]2C(=O)[C@]3(C=C(C)[C@H](OC(=O)c4ccc5ccccc5c4)[C@@]3(O)[C@@H]1O)[C@H](C)C[C@@H]1[C@H]2C1(C)C [Compound 14a, 3-(2-Naphthoyl)-20-deoxyingenol]","SI, selectivity index, calculated as CC50/EC50",HIV-1 NL4-3 Nanoluc-sec,>543
"C/C=C/C(=O)O[C@H]1C(C)=C[C@]23C(=O)[C@@H](C=C(C)[C@@H](O)[C@]12O)[C@H]1[C@@H](C[C@H]3C)C1(C)C [Compound 15a, 3-Crotonoyl-20-deoxyingenol]","SI, selectivity index, calculated as CC50/EC50",HIV-1 NL4-3 Nanoluc-sec,>17
"C/C=C/C(=O)O[C@@H]1C(C)=C[C@@H]2C(=O)[C@]3(C=C(C)[C@H](O)[C@@]13O)[C@H](C)C[C@@H]1[C@H]2C1(C)C [Compound 15b, 5-crotonoyl-20-deoxyingenol]","SI, selectivity index, calculated as CC50/EC50",HIV-1 NL4-3 Nanoluc-sec,>16
"C/C=C(\C)C(=O)O[C@H]1C(C)=C[C@]23C(=O)[C@@H](C=C(C)[C@@H](O)[C@]12O)[C@H]1[C@@H](C[C@H]3C)C1(C)C [Compound 16, 3-Tigloyl-20-deoxyingenol]","SI, selectivity index, calculated as CC50/EC50",HIV-1 NL4-3 Nanoluc-sec,>46
same,CC50 at 3 days,[1],> 9.7 µM
"C/C=C(/C)C(=O)O[C@H]1C(C)=C[C@]23C(=O)[C@@H](C=C(C)[C@@H](O)[C@]12O)[C@H]1[C@@H](C[C@H]3C)C1(C)C [Compound 17, 3-angeloyl-20-deoxyingenol]","SI, selectivity index, calculated as CC50/EC50",HIV-1 NL4-3 Nanoluc-sec,>22.8
"CCCCCCCC(=O)O[C@H]1C(C)=C[C@]23C(=O)[C@@H](C=C(C)[C@@H](O)[C@]12O)[C@H]1[C@@H](C[C@H]3C)C1(C)C [Compound 18, 3-Octanoyl-20-deoxyingenol]","SI, selectivity index, calculated as CC50/EC50",HIV-1 NL4-3 Nanoluc-sec,>59.9
"C/C=C(/C)C(=O)O[C@H]1C(C)=C[C@]23C(=O)[C@@H](C=C(CO)[C@@H](O)[C@]12O)[C@H]1[C@@H](C[C@H]3C)C1(C)C [Compound 22, 3-Angeloylingenol]","SI, selectivity index, calculated as CC50/EC50",HIV-1 NL4-3 Nanoluc-sec,>2067
same,activation of green fluorescent protein (GFP) expression,[2],comparable potency
"CC1=C[C@]23C(=O)[C@@H](C=C(CO)[C@@H](O)[C@]2(O)[C@H]1OC(=O)c1ccc2ccccc2c1)[C@H]1[C@@H](C[C@H]3C)C1(C)C [Compound 23, 3-(2-Naphthoyl)ingenol]",CC50 at 3 days,[3],> 2 µM
same,"SI, selectivity index, calculated as CC50/EC50",HIV-1 NL4-3 Nanoluc-sec,>6153
same,activation of green fluorescent protein (GFP) expression,[2],comparable potency
